SR-BI DiI-HDL act: activators of SR-BI mediated HDL lipid uptake | AID 504775 | CHO ldlA[mSR-BI] cells, DiI-HDL uptake fluorescence, 3 h; 100 = double the neutral-control signal | activation, % at 12.5 µM | 320,000 compounds, 0.096% hits;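 active means mean replicate activation of at least 60% and every replicate at or above 60%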
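Test system: SR-BI-overexpressing, LDLR-lacking CHO cells; Also added: labelled HDL, 10 µg/mL; Measured by: bottom-read cell fluorescence after medium removal, ex 550/em 595 nm; Timing: 3 h uptake period with compound, 37 °C; Buffer or medium: F12, 0.5% BSA, 25 mM HEPES; Doses: single compound concentration, delivered by pin transfer.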
SR-BI HDL uptake: blocks mouse SR-BI lipid uptake from DiI-HDL; 320,000 compounds, 0.96% hits; inhibition, % at 12.5 µM; ldlA[mSR-BI] CHO cells, DiI-HDL uptake fluorescence, 3 h; Q61009;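 active means mean replicate inhibition of at least 70% and a set share of replicates each scoring 70 or more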
Target sequence (Q61009 whole entry, looked up): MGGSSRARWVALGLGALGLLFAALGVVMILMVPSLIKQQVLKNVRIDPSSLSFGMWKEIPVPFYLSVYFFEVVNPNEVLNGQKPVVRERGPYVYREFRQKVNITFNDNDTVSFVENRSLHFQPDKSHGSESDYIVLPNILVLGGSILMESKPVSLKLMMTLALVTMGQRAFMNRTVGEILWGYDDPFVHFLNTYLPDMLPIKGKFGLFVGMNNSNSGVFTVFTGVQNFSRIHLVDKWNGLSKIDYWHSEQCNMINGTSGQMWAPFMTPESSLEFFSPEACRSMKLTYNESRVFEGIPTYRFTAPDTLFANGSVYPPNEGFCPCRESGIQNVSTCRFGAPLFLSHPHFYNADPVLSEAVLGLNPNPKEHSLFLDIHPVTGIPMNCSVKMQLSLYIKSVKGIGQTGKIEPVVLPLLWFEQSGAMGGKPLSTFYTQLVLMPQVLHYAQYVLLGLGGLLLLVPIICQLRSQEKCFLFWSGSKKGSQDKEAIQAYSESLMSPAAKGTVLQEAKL
TMEM16A act: activates or potentiates the mouse TMEM16A chloride channel; AID 623877; 340,000 compounds, 0.3% hits; Q8BHY3; B-score at 10 µM; HEK293 TMEM16A/YFP-H148Q/I152L, iodide quench fluorescence; active compounds read low;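 active means fluorescence-ratio B-score plate-corrected deviation score at least 3 library SD below zero, with starting fluorescence score within 5 deviations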;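 further: channel opened by trigger with iodide after compound preincubation; score built on the fluorescence ratio of max minus min over baseline; more negative score means more quench and so TMEM16A activation or potentiation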
ANO1 block: blocks the mouse calcium-activated chloride channel TMEM16A; 310,000 compounds, 1.2% hits; HEK293 TMEM16A/YFP iodide influx fluorescence, ionomycin; normalized B-score (activity score, 25-100; higher = stronger inhibition) at 10 µM; Q8BHY3;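 active means ratio plate-corrected score three or more library SD toward inhibition, starting fluorescence score within five deviations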;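 further: score derived from kinetic fluorescence span divided by baseline fluorescence per well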
Kir21 inh: blocks the mouse Kir2.1 inward-rectifier potassium channel; P35561; HEK293-Kir2.1, FluxOR thallium flux fluorescence; active compounds read low; B-score at 10 µM; 310,000 compounds, 0.85% hits; AID 1672;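 active means fluorescence ratio B-score at or below minus 3 SD of library scores, with starting-brightness B-score within 2 SD, cut at about -4.2 in these data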;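 further: channel flux triggered by added potassium and thallium sulfate stimulus; B-score of peak minus minimum fluorescence over baseline after thallium stimulus; more negative B-score means stronger Kir2.1 block with less thallium influx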
DNA FID counter: fluorescent intercalator displacement, NS3 helicase counter-screen. DNA fluorescent intercalator displacement, fluorescence. inhibition, % at 7.9 µM. 290,000 compounds, 0.17% hits. AID 1845; in the data active means inhibition above about 37%;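 further: higher means more ethidium bromide displaced from hairpin DNA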
Large screens that a line does not name were inactive. This is a sample that favours compounds with a hit; in the whole collection about 3% have one here.

CNCCNC[C@H](Cc1cccc2ccccc12)NCCc1ccccc1	none (no result: ANO1 block, Kir21 inh, DNA FID counter)
O=C(CCS(=O)(=O)c1ccc(Cl)cc1)N1CCCc2ccccc21	Kir21 inh -4.8
Cc1c(O[C@@H]2O[C@H](CO)[C@@H](O)[C@H](O)[C@H]2O)c(CO)c(O[C@@H]2O[C@H](CO)[C@@H](O)[C@H](O)[C@H]2O)c2c1O[C@@H](c1ccccc1)C[C@@H]2O	none (no result: ANO1 block, Kir21 inh, DNA FID counter)
COc1ccc(-c2nc(CS(=O)(=O)CC(=O)NCCc3ccc(C)cc3)c(C)o2)cc1	SR-BI HDL uptake 99 (no result: SR-BI DiI-HDL act)
Cc1ccc(S(=O)(=O)N2[C@@H](c3ccc(F)cc3)C(C(=O)O)=CC[C@H]2c2ccc(C(C)C)cc2)cc1	ANO1 block 100 (no result: Kir21 inh, DNA FID counter)
CN(c1ccc(C(=O)Nc2cccc(O)c2)cc1)S(=O)(=O)c1ccccc1	Kir21 inh -4.77
COc1cc(/C=N/NC(=O)C(=O)/C=C2\NC3(CCCC3)Cc3ccccc32)ccc1O	SR-BI HDL uptake inconclusive
O=C(/C=C/NNC(=O)c1ccccc1O)c1ccccc1	SR-BI HDL uptake 114.5
Cc1ccc(-c2nc(CSCC(=O)N3CCN(c4ccccn4)CC3)c(C)o2)cc1	ANO1 block 25
CC(OC(=O)Nc1ccccc1)C(=O)OC1CCCCC1 (configuration not stated)	none (no result: ANO1 block, Kir21 inh, DNA FID counter)
CCCc1cc(=O)[nH]c(SCC(=O)Nc2sccc2C#N)n1	none (no result: ANO1 block, Kir21 inh, DNA FID counter)
O=C(O)c1nn(Cc2ncc(-c3cccc(Cl)c3)o2)c(=O)c2ccccc12	none
CC(C)c1ccccc1OCCCCN1CCCCC1	Kir21 inh -5 (no result: DNA FID counter)
CCOc1cc(CNC2CCCC2)cc(Cl)c1OCc1ccc(F)cc1	Kir21 inh -11
C/C(=N/NC(=O)CNC(=O)C1COc2ccccc2O1)c1ccc([N+](=O)[O-])cc1 (configuration not stated)	none
CC(Sc1nnc(CN2CCCC2)n1Cc1ccccc1)C(=O)Nc1ccc(F)cc1Cl (configuration not stated)	none (no result: ANO1 block, Kir21 inh, DNA FID counter)
CCc1ccc(-c2nc(CSCC(=O)N3CCN(c4ccccn4)CC3)c(C)o2)cc1	ANO1 block 100
O=C(Nc1nc2c(F)cccc2s1)C1CC1	none
Cc1cccc(N2C(=O)CN(Cc3ccccc3)C2=S)c1	none
COc1ccccc1C(=O)NCC(=O)NCCc1ccc(Cl)cc1	none (no result: SR-BI DiI-HDL act, SR-BI HDL uptake)
CCN(CC(=O)NCc1cccs1)S(=O)(=O)c1ccccc1Cl	none (no result: DNA FID counter)
Cc1ccc(C(=O)Nc2nnc(NC(=S)Nc3ccccc3)s2)cc1	SR-BI HDL uptake inconclusive
CCC(CC)C(=O)c1c[nH]c(C(=O)NCc2ccccc2OC)c1	none
Cc1ccc(S(=O)(=O)N2[C@@H](c3ccc(Cl)cc3)C(C(=O)O)=CC[C@H]2c2ccc(Cl)cc2)cc1	ANO1 block 100 (no result: Kir21 inh, DNA FID counter)
COc1cc2c(cc1NC(=O)c1ccncc1)oc1ccccc12	SR-BI HDL uptake 78
CC1CC(C)CN(CCOc2ccccc2-c2ccccc2)C1 (configuration not stated)	Kir21 inh -6.3
CCN1CCSc2ccc(C(=O)Nc3ccc(NC(C)=O)cc3)cc21	SR-BI HDL uptake 80
CCC(Cc1ccccc1)NS(=O)(=O)c1ccc2c(c1)NC(=O)C(C)S2 (configuration not stated)	none
COc1cccc(-c2ncc3ccccc3c2COC(=O)c2ccc(C(F)(F)F)cc2)c1	none (no result: ANO1 block, Kir21 inh, DNA FID counter)
COc1ccccc1N1C(=O)CC(N2CCN(c3ccc([N+](=O)[O-])cc3)CC2)C1=O (configuration not stated)	none
CN(Cc1ccccc1)C(=O)c1ccc(NC(=O)Cc2ccc(NC(=O)C3CCCN(S(=O)(=O)c4cccc([N+](=O)[O-])c4)C3)cc2)cc1 (configuration not stated)	none (no result: TMEM16A act, ANO1 block, Kir21 inh, DNA FID counter)
Clc1ccc(Nc2nc(-c3cccnc3)cs2)cc1	none
CN1C(=O)/C(=C/c2ccccc2F)Sc2ccc(C(=O)NCC3CCCO3)cc21 (configuration not stated)	SR-BI HDL uptake inconclusive
CCC(C)c1ccccc1N1CC(C(=O)N2CCN(c3ccccc3)CC2)CC1=O (configuration not stated)	none (no result: ANO1 block, Kir21 inh, DNA FID counter)
Cc1ccc(Nc2cc(C)c(O)c(C)c2)cc1	none
CC(=NCCCn1ccnc1)C1=C(O)c2ccccc2C1=O	SR-BI DiI-HDL act 60.6
O=C(COc1cc(O)c2c(=O)cc(-c3ccccc3)oc2c1)c1ccccc1	none
CSCCC(NS(=O)(=O)c1ccccc1F)C(=O)NCc1cccnc1 (configuration not stated)	none (no result: DNA FID counter)
Oc1cccc(C(O)CNCc2ccc(-c3ccccc3)cc2)c1 (configuration not stated)	Kir21 inh -7.85
OC(COc1ccccc1)CN1CCCC1 (configuration not stated)	none
COc1ccccc1CNCc1cccc(Oc2ccccc2)c1	Kir21 inh -8.8
C/C(CCc1ccc2c(c1)OCO2)=N\N=C1\NC(=O)CC(C(=O)Nc2ccccc2F)S1 (configuration not stated)	SR-BI HDL uptake 72.8
CCCCN1C(=O)/C(=C/C=C2\SCCN2C)SC1=S	SR-BI HDL uptake 71 (no result: ANO1 block)
CC(=O)Nc1cccc(C(=O)N/N=C/c2ccc(F)cc2)c1	none
CSC(=Nc1ccccc1)N=C(SCc1ccccc1)N(C)C	SR-BI HDL uptake 86.0, TMEM16A act -12.6 (no result: ANO1 block, Kir21 inh, DNA FID counter)
CCN(CC)CCNC(=S)Nc1ccc2nc(N3CCN(CC)CC3)cc(C)c2c1	DNA FID counter 39
O=C(CSc1ccc2ccccc2c1)N1CCN(c2ccc(O)cc2)CC1	Kir21 inh -4.2
COc1ccc([C@@H]2Sc3ccccc3NC(=O)[C@@H]2O)cc1	none (no result: DNA FID counter)
O=C(NCCc1ccccc1)N1c2ccccc2Sc2ccccc21	ANO1 block 100
O=C(/C=C/c1ccc2c(c1)OCO2)c1cccnc1	Kir21 inh -5.2
CCCCCCCCOC(=O)c1cc([N+](=O)[O-])c(Sc2ncnc3nc[nH]c23)c([N+](=O)[O-])c1	SR-BI HDL uptake 76.6 (no result: ANO1 block, Kir21 inh, DNA FID counter)
CC(C)(c1ccccc1)c1ccc(OCC(O)CN2CCCC2)cc1 (configuration not stated)	Kir21 inh -5.3
COc1cc2c(cc1NC(=S)NC(=O)c1c(OC)cccc1OC)oc1ccccc12	none
COc1ccc(CN2CCC(C(=O)c3ccc(Cl)cc3)CC2)cc1	Kir21 inh -9.8
CN(C)S(=O)(=O)N1CCc2ccc(NC(=O)c3ccc(C(F)(F)F)cc3)cc2C1	none
O=C1CSC(c2cccc([N+](=O)[O-])c2)N1Cc1ccccc1 (configuration not stated)	Kir21 inh -4.46
Cc1cccc(C(=O)NN/C=C/C(=O)c2ccccc2)c1	SR-BI HDL uptake 89.4
CCOC(=O)C1=C(C)c2ccccc2N(S(=O)(=O)C(F)(F)F)C1C(=O)OCC (configuration not stated)	none (no result: TMEM16A act, ANO1 block, Kir21 inh, DNA FID counter)
Cc1cc[n+](CC[n+]2ccc(C)cc2)cc1	none (no result: DNA FID counter)

Compound activity as filed in PubChem BioAssay.
